# Experimental data: ChEMBL document CHEMBL4406880, “Design, synthesis, and bioactivity of dihydropyrimidine derivatives as kinesin spindle protein inhibitors” (Bioorg Med Chem, 2019)
# Assays:
# Format in all cases: functional
# K562 = test: Growth inhibition of human K562 cells incubated for 48 hrs by sulforhodamine B assay; settings: K562, 48 h
# Method in brief: (§1)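 NCI-60 five-dose SRB assay in RPMI 1640 with 5% FBS, 37 °C, 5% CO2. Compound given at five tenfold dilutions, 0.01–100 µM, for 48 h. Adherent cells fixed with TCA, suspension cells with 16% final TCA. Bound SRB read at 515 nm and growth calculated against time-zero and untreated controls. GI50 taken from dose–response curves as the concentration giving a 50% decrease in net cell growth.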
# NCI-H460 = test: Growth inhibition of human NCI-H460 cells incubated for 48 hrs by sulforhodamine B assay; settings: NCI-H460, 48 h; method in brief: as §1
# CAKI-1 = test: Growth inhibition of human Caki1 cells incubated for 48 hrs by sulforhodamine B assay; settings: CAKI-1, 48 h
# Method in brief: (§2)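 NCI-60 five-dose mode: five tenfold dilutions (0.01, 0.1, 1, 10, 100 µM) are applied for 48 h to cells in RPMI 1640 with 5% FBS at 37 °C. Endpoint is TCA fixation with sulforhodamine B read at 515 nm. % growth comes from the 0 h and control absorbances. GI50 is the concentration giving a 50% reduction in net cell growth.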
# SN12C = test: Growth inhibition of human SN12C cells incubated for 48 hrs by sulforhodamine B assay
# Method in brief: (§3)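 NCI-60 five-dose assay, SRB end-point, same culture conditions. Compound is tested at tenfold dilutions of 0.01, 0.1, 1, 10 and 100 µM for 48 h at 37 °C, with DMSO/PBS vehicle controls. Percentage growth at each concentration is taken against untreated cells and a time-zero plate. GI50 is 50% net growth decrease, TGI is total growth inhibition, and LC50 is 50% loss of initial cells.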
# M14 [1] = test: Growth inhibition of human M14 cells assessed as cell viability at 100 uM incubated for 48 hrs by sulforhodamine B assay; settings: M14, 48 h, read-out: Activity
# LOX IMVI [2] = test: Growth inhibition of human LOXIMVI cells assessed as cell viability at 100 uM incubated for 48 hrs by sulforhodamine B assay; settings: read-out: Activity
# SF-539 = test: Growth inhibition of human SF539 cells assessed as cell viability at 100 uM incubated for 48 hrs by sulforhodamine B assay; settings: SF-539, 48 h, read-out: Activity
# HCT-15 = test: Growth inhibition of human HCT15 cells assessed as cell viability at 100 uM incubated for 48 hrs by sulforhodamine B assay; settings: HCT-15, 48 h, read-out: Activity
# PC-3 = test: Growth inhibition of human PC3 cells assessed as cell viability at 1 uM incubated for 48 hrs by sulforhodamine B assay; settings: PC-3, 48 h, read-out: Activity
# RXF 393 = test: Growth inhibition of human RXF393 cells assessed as cell viability at 1 uM incubated for 48 hrs by sulforhodamine B assay; settings: RXF 393, 48 h, read-out: Activity
# SK-OV-3 = test: Growth inhibition of human SKOV3 cells assessed as cell viability at 1 uM incubated for 48 hrs by sulforhodamine B assay; settings: SK-OV-3, 48 h, read-out: Activity
# IGROV-1 = test: Growth inhibition of human IGROV1 cells assessed as cell viability at 1 uM incubated for 48 hrs by sulforhodamine B assay; settings: IGROV-1, 48 h, read-out: Activity
# KM12 [3] = test: Growth inhibition of human KM12 cells assessed as cell viability at 1 uM incubated for 48 hrs by sulforhodamine B assay; settings: KM12, 48 h, read-out: Activity
# NCI-H23 [4] = test: Growth inhibition of human NCI-H23 cells assessed as cell viability at 1 uM incubated for 48 hrs by sulforhodamine B assay; settings: NCI-H23, 48 h, read-out: Activity
# HL-60(TB) = test: Growth inhibition of human HL-60(TB) cells assessed as cell viability at 1 uM incubated for 48 hrs by sulforhodamine B assay; settings: HL-60, 48 h, read-out: Activity; method in brief: as §3
# M14 [5] = test: Growth inhibition of human M14 cells assessed as cell viability at 0.1 uM incubated for 48 hrs by sulforhodamine B assay; settings: M14, 48 h, read-out: Activity
# LOX IMVI [6] = test: Growth inhibition of human LOXIMVI cells assessed as cell viability at 0.1 uM incubated for 48 hrs by sulforhodamine B assay; settings: read-out: Activity
# SNB-75 = test: Growth inhibition of human SNB75 cells assessed as cell viability at 0.1 uM incubated for 48 hrs by sulforhodamine B assay; settings: SNB-75, 48 h, read-out: Activity
# SF-295 = test: Growth inhibition of human SF295 cells assessed as cell viability at 0.1 uM incubated for 48 hrs by sulforhodamine B assay; settings: SF-295, 48 h, read-out: Activity
# SF-268 = test: Growth inhibition of human SF268 cells assessed as cell viability at 0.1 uM incubated for 48 hrs by sulforhodamine B assay; settings: SF-268, 48 h, read-out: Activity
# KM12 [7] = test: Growth inhibition of human KM12 cells assessed as cell viability at 0.1 uM incubated for 48 hrs by sulforhodamine B assay; settings: KM12, 48 h, read-out: Activity
# CCRF-CEM = test: Growth inhibition of human CCRF-CEM cells assessed as cell viability at 0.1 uM incubated for 48 hrs by sulforhodamine B assay; settings: read-out: Activity
# MDA-MB-468 = test: Growth inhibition of human MDA-MB-468 cells assessed as cell viability at 0.001 uM incubated for 48 hrs by sulforhodamine B assay relative to control; settings: MDA-MB-468, 48 h, read-out: Activity
# T47D = test: Growth inhibition of human T47D cells assessed as cell viability at 0.001 uM incubated for 48 hrs by sulforhodamine B assay relative to control; settings: read-out: Activity
# DU-145 = test: Growth inhibition of human DU145 cells assessed as cell viability at 0.001 uM incubated for 48 hrs by sulforhodamine B assay relative to control; settings: DU-145, 48 h, read-out: Activity
# NCI-H23 [8] = test: Growth inhibition of human NCI-H23 cells assessed as cell viability at 0.001 uM incubated for 48 hrs by sulforhodamine B assay relative to control; settings: NCI-H23, 48 h, read-out: Activity
# 786-0 = test: Growth inhibition of human 786-0 cells assessed as cell viability at 100 uM incubated for 48 hrs by sulforhodamine B assay; settings: 786-0, 48 h, read-out: Activity; method in brief: as §2
# [9] = read-out: LC50 (the source's name)
# [10] = read-out: pLC50 (the source's name) (converted)
smiles,measurement,setting,value
CC1=C(C(=O)OCc2ccccc2)C(c2ccc3c(c2)OCO3)n2c(nc3ccccc32)N1 (racemic),GI50,K562; read-out: GI50,0.34 µM
same,CC50,K562; [9],> 100 µM
same,TGI,K562; read-out: TGI,> 100 µM
same,GI50,K562; read-out: pGI50 (converted),0.347 µM
same,CC50,K562; [10],> 100 µM
same,TGI,K562; read-out: pTGI,> 100 µM
same,GI50,NCI-H460; read-out: GI50,0.36 µM
same,CC50,NCI-H460; [9],> 100 µM
same,TGI,NCI-H460; read-out: TGI,> 100 µM
same,GI50,NCI-H460; read-out: pGI50 (converted),0.363 µM
same,CC50,NCI-H460; [10],> 100 µM
same,TGI,NCI-H460; read-out: pTGI,> 100 µM
same,GI50,CAKI-1; read-out: GI50,0.28 µM
same,CC50,CAKI-1; [9],> 100 µM
same,TGI,CAKI-1; read-out: TGI,> 100 µM
same,GI50,CAKI-1; read-out: pGI50 (converted),0.282 µM
same,CC50,CAKI-1; [10],> 100 µM
same,TGI,CAKI-1; read-out: pTGI,> 100 µM
same,CC50,SN12C; [9],> 100 µM
same,TGI,SN12C; read-out: TGI,> 100 µM
same,CC50,SN12C; [10],> 100 µM
same,TGI,SN12C; read-out: pTGI,> 100 µM
same,viability at 100 µM,M14 [1],24%
same,viability at 100 µM,LOX IMVI [2],32%
same,viability at 100 µM,SF-539,13%
same,viability at 100 µM,HCT-15,19%
same,viability at 1 µM,PC-3,35%
same,viability at 1 µM,RXF 393,7%
same,viability at 1 µM,SK-OV-3,27%
same,viability at 1 µM,IGROV-1,39%
same,viability at 1 µM,KM12 [3],19%
same,viability at 1 µM,NCI-H23 [4],54%
same,viability at 1 µM,HL-60(TB),8%
same,viability at 0.1 µM,M14 [5],90%
same,viability at 0.1 µM,LOX IMVI [6],93%
same,viability at 0.1 µM,SNB-75,79%
same,viability at 0.1 µM,SF-295,87%
same,viability at 0.1 µM,SF-268,94%
same,viability at 0.1 µM,KM12 [7],86%
same,viability at 0.1 µM,CCRF-CEM,98%
same,viability at 0.001 µM,MDA-MB-468,90%
same,viability at 0.001 µM,T47D,82%
same,viability at 0.001 µM,DU-145,102%
same,viability at 0.001 µM,NCI-H23 [8],93%
same,viability at 100 µM,786-0,22%
